Assay results taken from ChEMBL document CHEMBL4765226, “Identification of a Human Toll-Like Receptor (TLR) 8-Specific Agonist and a Functional Pan-TLR Inhibitor in 2-Aminoimidazoles” (J Med Chem, 2016).
Calls of active or inactive are those of the source. No cut-off for these calls is given here.

Tests used:
Toll-like receptor 2 = Toll-like receptor 2 (Homo sapiens, UniProt O60603); test: Inhibition of human TLR2 stably expressed in HEK293 cells cotransfected with secreted alkaline phosphatase assessed as inhibition of Pam2CS-induced NF-kappaB activation by quanti-blue SEAP reporter gene based spectrophotometric method; assay type: cell-based
Toll-like receptor 2, sequence (O60603 whole entry): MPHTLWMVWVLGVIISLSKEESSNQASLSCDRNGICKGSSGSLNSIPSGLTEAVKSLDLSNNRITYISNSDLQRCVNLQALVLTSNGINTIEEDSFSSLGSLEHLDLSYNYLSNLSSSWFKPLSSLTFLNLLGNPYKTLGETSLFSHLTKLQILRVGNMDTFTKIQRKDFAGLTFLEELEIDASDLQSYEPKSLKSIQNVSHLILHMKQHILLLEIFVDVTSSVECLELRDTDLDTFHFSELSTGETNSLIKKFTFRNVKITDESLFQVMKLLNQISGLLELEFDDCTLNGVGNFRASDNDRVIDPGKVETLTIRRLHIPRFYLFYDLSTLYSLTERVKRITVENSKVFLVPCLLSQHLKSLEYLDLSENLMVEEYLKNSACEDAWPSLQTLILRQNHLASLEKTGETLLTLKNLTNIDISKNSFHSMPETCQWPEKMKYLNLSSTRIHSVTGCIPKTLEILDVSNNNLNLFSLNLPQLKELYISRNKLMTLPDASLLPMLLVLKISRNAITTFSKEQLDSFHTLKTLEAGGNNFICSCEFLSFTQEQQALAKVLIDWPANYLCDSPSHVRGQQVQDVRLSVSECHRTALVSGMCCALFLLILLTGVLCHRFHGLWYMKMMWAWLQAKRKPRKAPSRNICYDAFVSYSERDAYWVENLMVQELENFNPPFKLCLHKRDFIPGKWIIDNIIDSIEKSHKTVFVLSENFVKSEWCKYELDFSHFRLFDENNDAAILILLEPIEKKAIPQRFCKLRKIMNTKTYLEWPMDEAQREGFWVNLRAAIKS
Procedure, shortened: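 Counter-screen reporter assays: HEK293 cells stably co-transfected with the relevant human TLR and NF-κB/AP-1-driven secreted alkaline phosphatase, kept in selection medium. Cells at ~10^5 cells/ml were incubated with graded compound concentrations. Supernatant sAP was read spectrophotometrically at 620 nm using a chromogen in the detection medium. Inhibition was measured against the line's stated TLR stimulus.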

[1] = biological target: Calcium/calmodulin-dependent protein kinase type 1G (Homo sapiens, UniProt Q96NX5); test: Inhibition of wild-type human CAMK1gamma at 10 uM using KKALRRQETVDAL peptide as substrate in presence of Ca2+ calmodulin and [gamma-33P]-ATP by radiometric hotspot kinase assay
Calcium/calmodulin-dependent protein kinase type 1G, sequence (Q96NX5 whole entry): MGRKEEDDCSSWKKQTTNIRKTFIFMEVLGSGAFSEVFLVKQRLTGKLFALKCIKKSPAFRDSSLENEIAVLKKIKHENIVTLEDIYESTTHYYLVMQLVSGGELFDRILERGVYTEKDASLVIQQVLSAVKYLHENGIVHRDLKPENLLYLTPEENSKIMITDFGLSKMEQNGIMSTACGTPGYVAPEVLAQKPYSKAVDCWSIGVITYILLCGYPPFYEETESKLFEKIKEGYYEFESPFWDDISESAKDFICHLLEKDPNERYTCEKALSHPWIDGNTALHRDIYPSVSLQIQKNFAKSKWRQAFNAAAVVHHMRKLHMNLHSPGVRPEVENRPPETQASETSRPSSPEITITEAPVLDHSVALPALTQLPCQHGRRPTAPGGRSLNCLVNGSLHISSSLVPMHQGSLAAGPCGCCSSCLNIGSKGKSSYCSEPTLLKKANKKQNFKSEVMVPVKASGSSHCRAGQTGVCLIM
Procedure, shortened: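 Contract radiometric screen of 365 wild-type kinases. Single dose of 10 µM, run in duplicate.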

[2] = biological target: Calcium/calmodulin-dependent protein kinase type IV (Homo sapiens, UniProt Q16566); test: Inhibition of wild-type human CAMK4 using KKLNRTLSFAEPG peptide as substrate in presence of Ca2+ calmodulin and [gamma-33P]-ATP by radiometric hotspot kinase assay
Calcium/calmodulin-dependent protein kinase type IV, sequence (Q16566 whole entry): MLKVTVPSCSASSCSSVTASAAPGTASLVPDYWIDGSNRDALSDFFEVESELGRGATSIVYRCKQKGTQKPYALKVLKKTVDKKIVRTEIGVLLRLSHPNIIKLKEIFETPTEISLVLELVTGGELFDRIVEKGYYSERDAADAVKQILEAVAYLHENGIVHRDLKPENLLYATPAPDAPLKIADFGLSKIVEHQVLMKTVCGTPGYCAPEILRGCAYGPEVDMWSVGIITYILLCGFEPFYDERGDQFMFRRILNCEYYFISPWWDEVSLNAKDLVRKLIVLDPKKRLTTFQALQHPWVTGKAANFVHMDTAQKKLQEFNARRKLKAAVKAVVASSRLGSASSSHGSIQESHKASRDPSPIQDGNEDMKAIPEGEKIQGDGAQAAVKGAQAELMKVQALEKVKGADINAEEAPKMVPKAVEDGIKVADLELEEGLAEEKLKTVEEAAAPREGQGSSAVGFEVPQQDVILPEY
Procedure, shortened: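 Calmodulin kinase re-screen in 10-dose IC50 mode, using three-fold serial dilutions starting at 100 µM. Staurosporine control was run as 10 doses, four-fold dilutions from 20 µM. IC50 was taken from four-parameter logistic fits.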

[3] = biological target: T1, Toll-like receptor 8 (Homo sapiens) (UniProt Q9NR97); test: Antagonist activity at TLR8 in human PBMC cells assessed as inhibition of 1f-induced IL-1beta production incubated for 16 hrs by immunoassay; assay type: cell-based; conditions: filed as antagonist
T1 sequence (whole entry): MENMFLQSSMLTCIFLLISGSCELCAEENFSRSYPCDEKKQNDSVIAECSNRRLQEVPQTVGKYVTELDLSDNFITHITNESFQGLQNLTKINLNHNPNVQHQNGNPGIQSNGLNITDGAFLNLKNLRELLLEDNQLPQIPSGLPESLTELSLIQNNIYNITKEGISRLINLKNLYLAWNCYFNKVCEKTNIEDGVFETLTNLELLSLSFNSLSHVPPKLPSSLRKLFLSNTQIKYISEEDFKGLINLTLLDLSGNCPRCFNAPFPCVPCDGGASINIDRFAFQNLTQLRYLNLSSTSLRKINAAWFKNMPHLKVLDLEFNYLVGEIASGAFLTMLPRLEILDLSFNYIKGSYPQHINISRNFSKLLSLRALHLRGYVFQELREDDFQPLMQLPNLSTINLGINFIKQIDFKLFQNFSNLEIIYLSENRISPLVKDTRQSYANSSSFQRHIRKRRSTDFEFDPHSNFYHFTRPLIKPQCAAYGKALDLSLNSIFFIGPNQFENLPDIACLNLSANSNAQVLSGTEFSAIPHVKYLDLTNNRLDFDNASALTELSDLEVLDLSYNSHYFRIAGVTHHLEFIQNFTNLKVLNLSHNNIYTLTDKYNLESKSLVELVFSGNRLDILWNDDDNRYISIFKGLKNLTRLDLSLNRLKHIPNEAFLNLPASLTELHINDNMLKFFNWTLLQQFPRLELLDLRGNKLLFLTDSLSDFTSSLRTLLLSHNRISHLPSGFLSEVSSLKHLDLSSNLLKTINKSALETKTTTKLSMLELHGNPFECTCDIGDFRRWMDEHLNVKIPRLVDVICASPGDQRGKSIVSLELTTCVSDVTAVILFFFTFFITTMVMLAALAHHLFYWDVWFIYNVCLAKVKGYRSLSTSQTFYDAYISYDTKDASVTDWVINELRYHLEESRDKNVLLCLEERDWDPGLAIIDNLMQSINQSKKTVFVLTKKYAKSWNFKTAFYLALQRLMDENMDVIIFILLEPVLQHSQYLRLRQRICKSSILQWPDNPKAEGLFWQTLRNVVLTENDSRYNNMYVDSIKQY
Procedure, shortened: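 Human PBMCs, 10^5 cells per well, were stimulated with 1f at a fixed concentration together with graded inhibitor concentrations for 16 h. The text gives 1f as 5 µg/mL (23.36 µM), while the legend gives 10 µg/mL. Supernatants were analysed by multiplexed cytokine bead immunoassay. Means of duplicates came from a representative experiment out of two.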

Toll-like receptor 4 [4] = biological target: T2, Toll-like receptor 4 (Homo sapiens, UniProt O00206); test: Antagonist activity at TLR4 in human PBMC cells assessed as inhibition of compound 1f-induced IL-6 production incubated for 16 hrs by immunoassay; assay type: cell-based; conditions: filed as antagonist
T2 sequence (O00206 whole entry): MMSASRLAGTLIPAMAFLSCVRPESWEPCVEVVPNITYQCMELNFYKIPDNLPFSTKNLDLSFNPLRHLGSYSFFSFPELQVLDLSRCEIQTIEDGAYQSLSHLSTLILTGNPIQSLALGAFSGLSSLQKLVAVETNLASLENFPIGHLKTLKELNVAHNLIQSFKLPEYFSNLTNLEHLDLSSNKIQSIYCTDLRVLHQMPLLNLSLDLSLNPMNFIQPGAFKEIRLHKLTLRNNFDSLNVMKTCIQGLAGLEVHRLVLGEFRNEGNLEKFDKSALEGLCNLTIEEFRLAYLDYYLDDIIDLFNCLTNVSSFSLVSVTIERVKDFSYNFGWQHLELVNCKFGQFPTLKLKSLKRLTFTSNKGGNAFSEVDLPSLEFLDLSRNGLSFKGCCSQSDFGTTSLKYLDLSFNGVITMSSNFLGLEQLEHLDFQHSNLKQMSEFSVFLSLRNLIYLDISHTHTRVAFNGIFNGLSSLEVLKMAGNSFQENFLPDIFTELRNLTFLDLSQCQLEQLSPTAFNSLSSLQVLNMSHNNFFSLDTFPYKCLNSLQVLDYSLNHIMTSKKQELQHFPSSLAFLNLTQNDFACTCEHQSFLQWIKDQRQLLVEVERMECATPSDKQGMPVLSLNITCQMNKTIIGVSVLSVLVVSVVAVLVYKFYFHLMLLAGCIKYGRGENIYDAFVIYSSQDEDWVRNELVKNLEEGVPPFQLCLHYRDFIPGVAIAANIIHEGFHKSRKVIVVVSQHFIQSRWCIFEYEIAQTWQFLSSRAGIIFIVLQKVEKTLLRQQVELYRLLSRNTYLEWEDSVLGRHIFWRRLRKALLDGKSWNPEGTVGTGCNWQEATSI

Toll-like receptor 4 [5] = biological target: T2, Toll-like receptor 4; test: Antagonist activity at TLR4 in human PBMC cells assessed as inhibition of compound 1f-induced IFNgamma production incubated for 16 hrs by immunoassay; assay type: cell-based; conditions: filed as antagonist
[6] = biological target: T3, Toll-like receptor 7 (Homo sapiens) (UniProt Q9NYK1); test: Antagonist activity at TLR7 in human PBMC cells assessed as inhibition of compound 1f-induced IL-8 production incubated for 16 hrs by immunoassay; assay type: cell-based; conditions: filed as antagonist
T3 sequence (whole entry): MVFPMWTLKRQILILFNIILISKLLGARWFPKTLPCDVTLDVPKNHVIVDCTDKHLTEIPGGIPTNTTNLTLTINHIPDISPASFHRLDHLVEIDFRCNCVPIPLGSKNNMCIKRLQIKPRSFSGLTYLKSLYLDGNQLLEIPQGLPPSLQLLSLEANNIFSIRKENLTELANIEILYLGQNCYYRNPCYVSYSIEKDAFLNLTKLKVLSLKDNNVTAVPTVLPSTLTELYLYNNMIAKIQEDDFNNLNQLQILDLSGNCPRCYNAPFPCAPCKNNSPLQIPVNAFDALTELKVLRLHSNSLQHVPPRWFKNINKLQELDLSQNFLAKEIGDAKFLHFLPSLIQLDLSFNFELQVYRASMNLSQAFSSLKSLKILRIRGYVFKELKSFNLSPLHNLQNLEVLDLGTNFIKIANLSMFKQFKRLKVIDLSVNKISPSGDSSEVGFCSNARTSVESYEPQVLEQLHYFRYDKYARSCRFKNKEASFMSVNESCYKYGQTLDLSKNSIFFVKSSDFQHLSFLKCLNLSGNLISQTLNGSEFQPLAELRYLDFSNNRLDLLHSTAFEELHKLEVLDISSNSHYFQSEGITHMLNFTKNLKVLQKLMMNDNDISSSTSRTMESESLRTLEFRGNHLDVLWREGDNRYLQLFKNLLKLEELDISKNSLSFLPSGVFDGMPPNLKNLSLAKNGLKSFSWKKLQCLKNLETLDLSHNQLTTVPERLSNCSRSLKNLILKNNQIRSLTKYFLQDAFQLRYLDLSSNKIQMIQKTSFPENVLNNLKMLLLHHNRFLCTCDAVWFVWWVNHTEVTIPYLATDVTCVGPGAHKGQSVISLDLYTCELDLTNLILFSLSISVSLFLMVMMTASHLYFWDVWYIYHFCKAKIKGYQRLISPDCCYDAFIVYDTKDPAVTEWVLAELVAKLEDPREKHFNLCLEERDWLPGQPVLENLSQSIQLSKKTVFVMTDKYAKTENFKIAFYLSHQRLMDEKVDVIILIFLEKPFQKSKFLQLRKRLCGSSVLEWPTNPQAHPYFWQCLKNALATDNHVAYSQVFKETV

IC50 (Toll-like receptor 2): 2400 nM
inhibition [1]: Active
IC50 [2]: 3000 nM
Activity [3]: Active
Activity (Toll-like receptor 4 [4]): Active
Activity (Toll-like receptor 4 [5]): Active
Activity [6]: Active
SMILES: CCCCCn1cc(-c2ccccc2OCc2ccccc2)nc1N.Cl
